The text below walks through data of ChEMBL document CHEMBL1158098, “Crassolides A-F, cembranoids with a trans-fused lactone from the soft coral Sarcophyton crassocaule” (J Nat Prod, 2006).

Values after ≈ are worked out from the molar mass of the structure shown.

Type in all cases: functional, cell-based
One assay has as its system A549. The assay can be described thus: Cytotoxicity against human A549 cells by MTT colorimetric method. An outline of the steps: (§1)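 Human cancer cell lines were obtained from ATCC. Cytotoxicity was measured by the MTT [3-(4,5-dimethylthiazol-2-yl)-2,5-diphenyltetrazolium bromide] colorimetric method.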
For the next assay, the system named is MCF7. The assay can be described thus: Cytotoxicity against human MCF7 cells by MTT colorimetric method. The procedure, abridged: as §1
A short description of assay [1]: Cytotoxicity against human Hep G2 cells by MTT colorimetric method. As to conditions: HepG2. The procedure, abridged: as §1
(Tetrazolium assays rely on reduction of a dye to a coloured formazan, in cell work by metabolically active cells.)

A further assay has as its system MDA-MB-231. The assay can be described thus: Cytotoxicity against human MDA-MB-231 cells by MTT colorimetric method. The procedure, abridged: as §1

One may read the IC50 as the concentration that gives 50% inhibition. Higher therefore signals a need for much substance. As for `C=C1C(=O)O[C@@H]2[C@@H]1C[C@H](OC(C)=O)[C@](C)(O)CC/C=C(\C)CC/C=C(\C)[C@@H]2OC(C)=O` [CRASSOCOLIDE B], the IC50 was 12.1 mg/L (≈ 27.8 µM) in the assay with A549, 10.3 mg/L (≈ 23.7 µM) in the assay with MCF7, 13.1 mg/L (≈ 30.1 µM) in assay [1] and > 30 mg/L in the assay on MDA-MB-231.
As to `C=C1C(=O)O[C@H]2C/C(C)=C/CC/C(C)=C/CC[C@@](C)(O)[C@@H](OC(C)=O)C[C@H]12` [CRASSOCOLIDE C], the IC50 (in the assay on A549; in the assay on MCF7; in assay [1]; in the assay on MDA-MB-231) was > 30 mg/L throughout.
For `C=C1C(=O)O[C@H]2C/C(C)=C/CC/C(C)=C/CC[C@@](C)(O)[C@@H](O)C[C@H]12` [CRASSOCOLIDE D], the half-inhibitory concentration (IC50) was 12.5 mg/L (≈ 37.4 µM) in the assay on A549, 15.3 mg/L (≈ 45.7 µM) in the assay with MCF7, > 30 mg/L in assay [1] and > 30 mg/L in the assay on MDA-MB-231.
As for `C=C1C(=O)O[C@H]2C[C@@]3(C)O[C@@H]3CC/C(C)=C/C[C@@H](OC(C)=O)/C(C)=C/C[C@H]12` [CRASSOCOLIDE F], the IC50 came to 3.2 mg/L (≈ 8.55 µM) in the assay with A549, 7.4 mg/L (≈ 19.8 µM) with MCF7, 2.1 mg/L (≈ 5.61 µM) in assay [1] and 8.8 mg/L (≈ 23.5 µM) with MDA-MB-231.
Take `C=C1C(=O)O[C@@H]2[C@@H]1C[C@H](O)[C@](C)(O)CC/C=C(\C)CC/C=C(\C)[C@@H]2OC(C)=O` [CRASSOLIDE A]: the IC50 turned out to be 11.9 mg/L (≈ 30.3 µM) in the assay on A549, 8.9 mg/L (≈ 22.7 µM) in the assay with MCF7, 3.1 mg/L (≈ 7.9 µM) in assay [1] and 8.6 mg/L (≈ 21.9 µM) in the assay with MDA-MB-231.
`COc1cccc2c1C(=O)c1c(O)c3c(c(O)c1C2=O)C[C@@](O)(C(=O)CO)C[C@@H]3O[C@H]1C[C@H](N)[C@H](O)[C@H](C)O1` [DOXORUBICIN]: the IC50 came out at 0.3 mg/L (≈ 0.552 µM) in the assay on MCF7, 0.2 mg/L (≈ 0.368 µM) in assay [1] and 0.1 mg/L (≈ 0.184 µM) with MDA-MB-231.
Turning to `C=C1C(=O)O[C@H]2C[C@]3(C)O[C@H]3CC/C(C)=C/CC/C(C)=C/C[C@H]12` [LOBOPHYTOLIDE], the IC50 with A549 was 2.1 mg/L (≈ 6.64 µM); in the assay on MCF7 it was 2.3 mg/L (≈ 7.27 µM); in assay [1] it was 6.3 mg/L (≈ 19.9 µM); with MDA-MB-231, 2 mg/L (≈ 6.32 µM).
